# ChEMBL document CHEMBL2429765 (J Med Chem, 2013)
# Key:
# in vitro = conditions: human, liver microsomes
# [1] = Oral bioavailability in rat; type: ADME, organism-based; conditions: in vivo
# [2] = Half life in rat; type: ADME, organism-based; conditions: in vivo
# [3] = Volume of distribution at steady state in rat; type: ADME, organism-based; conditions: in vivo, read-out: Vdss
# [4] = Plasma clearance in rat; type: ADME, organism-based
# [5] = Partition coefficient of the compound at pH 7.4; type: physicochemical; conditions: octanol/water
# Outline: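 cLogD at pH 7.4 calculated with ACD pchbat version 9.3.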
Compound,"microsomal CLint at 0.5 h, 1 µM (in vitro)",also measured
CN(C)c1ccc2nnc(Cc3ccc4ncccc4c3)n2n1,35 µL/min/mg,–
C[C@@H](c1ccc2ncccc2c1)c1nnc2ccc(-c3ccc(C#N)cc3)nn12,12.1 µL/min/mg,–
CC(C)Nc1ccc2nnc([C@@H](C)c3c[nH]c4ncccc34)n2n1,25 µL/min/mg,–
COc1ccc(-c2ccc3nnc([C@@H](C)c4ccc5ncccc5c4)n3n2)cc1C,304 µL/min/mg,–
C[C@@H](c1ccc2ncccc2c1)c1nnc2ccc(-c3ccc(S(C)(=O)=O)cc3)nn12,< 7.6 µL/min/mg,–
C[C@@H](c1ccc2ncccc2c1)c1nnc2ccc(-c3ccccc3C#N)nn12,23.1 µL/min/mg,–
Nc1ccc2nnc(Cc3ccc4ncccc4c3)n2n1,< 7.6 µL/min/mg,–
CCS(=O)(=O)c1ccc(-c2ccc3nnc([C@@H](C)c4ccc5ncccc5c4)n3n2)cc1,10.4 µL/min/mg,–
N#Cc1cccc(-c2ccc3nnc(Cc4ccc5ncccc5c4)n3n2)c1,22.7 µL/min/mg,–
C[C@@H](c1ccc2ncccc2c1)c1nnc2ccc(-c3cccc(C#N)c3)nn12,17.9 µL/min/mg,bioavailability [1]: 13%; half-life [2]: 4.8 h; Vd [3]: 4.9 L/kg; clearance [4]: 22 mL/min/kg; logD [5]: 2.8
C[C@@H](c1ccc2ncccc2c1)c1nnc2ccc(-c3ccc4c(c3)OCCO4)nn12,304 µL/min/mg,–
Fc1ccc(-c2ccc3nnc(Cc4ccc5ncccc5c4)n3n2)cc1F,13.4 µL/min/mg,–
C[C@@H](c1c[nH]c2ncccc12)c1nnc2ccc(-c3ccc(C#N)cc3)nn12,28 µL/min/mg,–
CCNc1ccc2nnc([C@@H](C)c3c[nH]c4ncccc34)n2n1,18 µL/min/mg,–
CNC(=O)c1ccc(-c2ccc3nnc([C@@H](C)c4ccc5ncccc5c4)n3n2)cc1,12.2 µL/min/mg,–

# Second part, led by results:
"microsomal CLint at 0.5 h, 1 µM (in vitro)",Compound,also measured
< 7.6 µL/min/mg,C[C@@H](c1ccc2ncccc2c1)n1nnc2ncc(-c3cnn(C)c3)nc21,–
< 7.6 µL/min/mg,Cn1cc(-c2ccc3nnc(Cc4c[nH]c5ncccc45)n3n2)cn1,–
281 µL/min/mg,COc1ccc(-c2ccc3nnc([C@@H](C)c4ccc5ncccc5c4)n3n2)cc1F,–
81.8 µL/min/mg,Cc1cccc(-c2ccc3nnc([C@@H](C)c4ccc5ncccc5c4)n3n2)c1,–
< 7.6 µL/min/mg,C[C@@H](c1ccc2ncccc2c1)c1nnc2ccc(-c3cnn(C)c3)nn12,bioavailability [1]: 58%; half-life [2]: 1.9 h; Vd [3]: 3.5 L/kg; clearance [4]: 21 mL/min/kg; logD [5]: 2.05
< 7.6 µL/min/mg,C[C@@H](c1ccc2ncccc2c1)n1nnc2ncc(-c3cnn(CCO)c3)nc21,–
232 µL/min/mg,C[C@@H](c1ccc2ncccc2c1)c1nnc2ccc(-c3ccc(N(C)C)nc3)nn12,–
20.2 µL/min/mg,CC(C)Nc1ccc2nnc([C@@H](C)c3ccc4ncccc4c3)n2n1,–
< 7.6 µL/min/mg,C[C@@H](c1c[nH]c2ncccc12)c1nnc2ccc(-c3cnn(C)c3)nn12,–
13.4 µL/min/mg,C[C@@H](c1ccc2ncccc2c1)c1nnc2ccc(-c3ccc(F)c(F)c3)nn12,bioavailability [1]: 52%; half-life [2]: 3.6 h; Vd [3]: 3.6 L/kg; clearance [4]: 31 mL/min/kg; logD [5]: 3.07
